Activity calls are given as the source filed them. The calls are words filed in the database; no cut-off is given here.
Experiments:
[1] = biological target: T1, 5-hydroxytryptamine receptor 1A (Homo sapiens, UniProt P08908); assay: Displacement of [3H]8-OH-DPAT from human 5HT1A receptor expressed in HeLa cells after 30 mins; type: cell-based
T1 sequence (P08908 whole entry): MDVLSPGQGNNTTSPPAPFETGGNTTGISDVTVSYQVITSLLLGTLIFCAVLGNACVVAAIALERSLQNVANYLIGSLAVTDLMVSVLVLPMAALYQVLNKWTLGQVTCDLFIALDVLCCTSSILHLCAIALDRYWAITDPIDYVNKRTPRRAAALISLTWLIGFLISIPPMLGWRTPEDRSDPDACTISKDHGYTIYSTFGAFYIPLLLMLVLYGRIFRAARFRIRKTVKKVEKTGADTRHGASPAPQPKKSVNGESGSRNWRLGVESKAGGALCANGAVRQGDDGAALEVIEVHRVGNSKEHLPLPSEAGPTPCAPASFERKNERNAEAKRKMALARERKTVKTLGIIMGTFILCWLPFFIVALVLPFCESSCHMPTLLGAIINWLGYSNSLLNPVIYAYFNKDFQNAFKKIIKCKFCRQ
In short: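 pKi is derived from displacement of [3H]-8-OH-DPAT binding at human cloned 5-HT1A receptor. Values are means ± SEMs of 3–6 separate experiments.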

Mus musculus [2] = assay: Antidepressant activity in CD1 mouse assessed as decrease in immobility time at 0.1 mg/kg, sc measured after 15 mins by forced swim test relative to vehicle-treated control; type: functional, organism-based; parameters: dose 0.1 mg/kg
In short: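 Mouse forced swim test scoring immobility time. The 5-HT1A-R antagonist was given alone at 0.1 mg/kg sc. Groups were compared with vehicle-treated mice, with 7–8 animals per group, and data are shown as means ± SEM.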

Mus musculus [3] = assay: Antidepressant activity in CD1 mouse assessed as decrease in immobility time at 1.25 mg/kg, sc measured after 15 mins by forced swim test relative to vehicle-treated control; type: functional, organism-based; parameters: dose 1.25 mg/kg
[4] = biological target: T2, Alpha-2B adrenergic receptor (Homo sapiens) (UniProt P18089); conditions: CHO
T2 sequence (whole entry): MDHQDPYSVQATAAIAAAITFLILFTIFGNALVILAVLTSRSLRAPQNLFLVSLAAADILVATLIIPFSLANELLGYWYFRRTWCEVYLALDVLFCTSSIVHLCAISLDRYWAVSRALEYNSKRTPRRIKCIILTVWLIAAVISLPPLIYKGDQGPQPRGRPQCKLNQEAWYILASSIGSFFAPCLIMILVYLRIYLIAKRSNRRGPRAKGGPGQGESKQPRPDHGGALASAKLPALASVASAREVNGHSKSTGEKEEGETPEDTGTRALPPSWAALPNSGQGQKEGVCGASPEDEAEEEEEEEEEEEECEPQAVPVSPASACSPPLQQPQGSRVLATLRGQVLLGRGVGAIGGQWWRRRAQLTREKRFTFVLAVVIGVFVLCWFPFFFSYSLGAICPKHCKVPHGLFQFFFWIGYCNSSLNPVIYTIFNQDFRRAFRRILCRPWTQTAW

[5] = biological target: T3, 5-hydroxytryptamine receptor 1A (Homo sapiens) (UniProt P08908); conditions: HeLa
T3 sequence (whole entry): T1 sequence (P08908 whole entry)

[6] = biological target: T4, Alpha-2C adrenergic receptor (Homo sapiens) (UniProt P18825); assay: Agonist activity at human alpha2C adrenoceptor expressed in CHO cells assessed as extracellular acidification measured after 4 mins by cytosensor microphysiometric analysis relative to control; type: functional, cell-based
T4 sequence (whole entry): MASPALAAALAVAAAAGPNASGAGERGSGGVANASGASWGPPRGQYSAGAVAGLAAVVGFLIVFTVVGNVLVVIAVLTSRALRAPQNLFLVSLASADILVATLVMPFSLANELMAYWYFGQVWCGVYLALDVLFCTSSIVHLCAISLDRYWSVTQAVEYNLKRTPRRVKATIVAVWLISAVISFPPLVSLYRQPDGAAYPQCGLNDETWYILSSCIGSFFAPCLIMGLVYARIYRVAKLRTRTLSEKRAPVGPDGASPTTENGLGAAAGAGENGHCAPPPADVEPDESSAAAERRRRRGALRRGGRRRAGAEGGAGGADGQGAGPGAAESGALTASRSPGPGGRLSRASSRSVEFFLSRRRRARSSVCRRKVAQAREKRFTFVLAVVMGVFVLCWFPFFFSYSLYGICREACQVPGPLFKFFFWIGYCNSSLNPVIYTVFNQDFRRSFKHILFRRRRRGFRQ
In short: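 Binding and functional assays run on CHO cells expressing recombinant human α2-AR subtypes. Functional read-outs are agonist potency (pEC50) with intrinsic activity (ia), or antagonist pKb. Affinity is reported as pKi. Values are means ± SEMs of 3–6 separate experiments.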

[7] = biological target: T5, Alpha-2A adrenergic receptor (Homo sapiens) (UniProt P08913); conditions: CHO
T5 sequence (whole entry): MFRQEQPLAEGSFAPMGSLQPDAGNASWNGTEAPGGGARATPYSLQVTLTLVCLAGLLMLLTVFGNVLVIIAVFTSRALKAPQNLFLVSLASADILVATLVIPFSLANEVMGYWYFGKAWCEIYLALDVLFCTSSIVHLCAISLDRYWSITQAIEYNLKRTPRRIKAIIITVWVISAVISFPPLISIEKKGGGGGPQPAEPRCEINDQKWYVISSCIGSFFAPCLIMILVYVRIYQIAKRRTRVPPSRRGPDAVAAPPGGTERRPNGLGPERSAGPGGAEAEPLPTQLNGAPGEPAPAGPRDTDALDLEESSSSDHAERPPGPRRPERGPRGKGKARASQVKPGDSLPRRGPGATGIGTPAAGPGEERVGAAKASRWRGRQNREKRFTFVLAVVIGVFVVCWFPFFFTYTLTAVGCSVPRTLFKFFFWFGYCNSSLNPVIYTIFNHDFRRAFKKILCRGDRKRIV

Structure (SMILES): CC(Oc1c(Cl)cccc1Cl)C1=NCCN1 (centres undefined) [LOFEXIDINE]
- Ki [1]: 0.126 µM

Structure (SMILES): COC(=O)[C@@H]1[C@H]2C[C@H]3c4[nH]c5ccccc5c4CCN3C[C@@H]2CC[C@@H]1O
- Activity (Mus musculus [2]): inactive
- Activity (Mus musculus [3]): inactive

Structure (SMILES): C=CCc1ccccc1O[C@H](C)C1=NCCN1
- Ki [1]: > 10 µM
- pEC50 [4]: inactive
- pD2 [5]: < 5
- Intrinsic activity [6]: 0.5
- pKb [7]: 7.4

Structure (SMILES): Clc1cccc(Cl)c1N=C1NCCN1 [CLONIDINE]
- Ki [1]: 3.24 µM

— ChEMBL document CHEMBL2086372 (ACS Med Chem Lett, 2012)
